Measurements reported in publication PMC5650512 (Cell chemical biology, 2017).

Tests used:
[1] = tested on: MDA-MB-231 cells; test: Mitochondrial membrane potential ΔΨm; assay type: cell-based
[2] = tested on: AMPKα (p-Thr172); test: AMPKα Thr172 phosphorylation western blot, MCF-7; assay type: cell-based
[3] = tested on: MCF-7 cells; test: Mitochondrial membrane potential ΔΨm; assay type: cell-based
Method in brief: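 JC-1 arm: MCF-7 cells exposed to test compound (20 µM, 4 h), with or without pre-treatment with (±)-14,15-EET (1 µM). Red/green ratio quantified as mean ± S.D. (n=4). TMRE arm: 20,000 cells/well grown overnight, TMRE 500 nM for 30 min at 37 °C, two washes in PBS/0.2% BSA, read Ex 530/Em 590 nm. FCCP (10 µM, 30 min) background subtracted.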

[4] = tested on: AMPKα (p-Thr172); test: AMPKα phosphorylation western blot, MDA-MB-231; assay type: cell-based; conditions: 1 µM; 24 hours
[5] = tested on: MCF-7 cell line; test: MCF-7 cell proliferation; assay type: cell-based; conditions: for Abrogation of biguanide growth inhibition by (±)-14,15-EET: (±)-14,15-EET 1 µM, MTT at 24 hours
[6] = tested on: MCF-7 cells; test: OCR and ECAR, XF Extracellular Flux Analyzer, MCF-7; assay type: cell-based
[7] = tested on: MCF-7 cells; test: Cellular EET levels by LC-ESI/MRM/MS; assay type: cell-based; conditions: 5 mM, 6 hours; P<0.05 for each regioisomer
[8] = tested on: MCF-7 cells; test: Cellular ATP by luminescent assay; assay type: cell-based; conditions: 6 hours, 10% serum
Method in brief: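 Cells seeded in 96-well plates and exposed to vehicle or test compound. Lysis solution added with 5 min orbital shaking, then luciferase/luminescent substrate; 10 min in the dark before reading luminescence. ATP was quantified against a standard curve of known ATP concentrations.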

[9] = biological target: T1, CYP2J2 (Homo sapiens, UniProt P51589); test: CYP2J2 AA epoxygenase activity; assay type: biochemical; conditions: data not shown
T1 sequence (P51589 1-502): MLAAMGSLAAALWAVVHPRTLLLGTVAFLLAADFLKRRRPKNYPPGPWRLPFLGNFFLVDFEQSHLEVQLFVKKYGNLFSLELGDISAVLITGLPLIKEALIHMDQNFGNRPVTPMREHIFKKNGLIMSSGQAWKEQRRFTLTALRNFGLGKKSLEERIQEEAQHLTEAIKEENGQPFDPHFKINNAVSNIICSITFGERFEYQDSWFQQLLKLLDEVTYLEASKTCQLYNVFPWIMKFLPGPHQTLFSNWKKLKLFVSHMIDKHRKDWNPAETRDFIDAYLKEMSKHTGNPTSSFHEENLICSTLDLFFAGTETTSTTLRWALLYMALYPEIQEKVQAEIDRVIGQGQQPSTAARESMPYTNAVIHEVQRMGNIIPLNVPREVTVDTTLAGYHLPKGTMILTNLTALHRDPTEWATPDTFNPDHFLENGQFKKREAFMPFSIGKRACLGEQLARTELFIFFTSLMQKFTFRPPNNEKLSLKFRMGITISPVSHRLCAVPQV

[10] = tested on: cytochrome P450 reductase (CPR); test: Rate of reduction of cytochrome c by CPR; assay type: biochemical
Method in brief: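 Run in a quartz cuvette with 1 mL 0.3 M potassium phosphate, pH 8.3, containing cytochrome c (62 μM) and NADPH (50 μM). Reaction started by adding CPR (final 0.2 mg/mL). Absorbance at 550 followed in real time.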

[11] = tested on: MDA-MB-231 cell line; test: MDA-MB-231 cell growth; assay type: cell-based
[12] = tested on: STAT3-Tyr705, p70 S6 Kinase-Thr389, mTOR-Ser2448, ERK1/2 phosphorylation; test: Western blot time course of signaling proteins, MCF-7; assay type: cell-based; conditions: 20 µM
[13] = tested on: T47D cell line; test: T47D cell growth; assay type: cell-based
[14] = tested on: MDA-MB-435/LCC6 cell line; test: MDA-MB-435/LCC6 cell growth; assay type: cell-based; conditions: data not shown
[15] = biological target: CYP3A4 (Homo sapiens, UniProt P08684); test: Microsomal CYP3A4-mediated EET biosynthesis; assay type: biochemical; conditions: IC50, inhibition of CYP3A4-mediated synthesis of (±)-14,15-EET, 30 minutes exposure
Chain of CYP3A4 (P08684 whole entry): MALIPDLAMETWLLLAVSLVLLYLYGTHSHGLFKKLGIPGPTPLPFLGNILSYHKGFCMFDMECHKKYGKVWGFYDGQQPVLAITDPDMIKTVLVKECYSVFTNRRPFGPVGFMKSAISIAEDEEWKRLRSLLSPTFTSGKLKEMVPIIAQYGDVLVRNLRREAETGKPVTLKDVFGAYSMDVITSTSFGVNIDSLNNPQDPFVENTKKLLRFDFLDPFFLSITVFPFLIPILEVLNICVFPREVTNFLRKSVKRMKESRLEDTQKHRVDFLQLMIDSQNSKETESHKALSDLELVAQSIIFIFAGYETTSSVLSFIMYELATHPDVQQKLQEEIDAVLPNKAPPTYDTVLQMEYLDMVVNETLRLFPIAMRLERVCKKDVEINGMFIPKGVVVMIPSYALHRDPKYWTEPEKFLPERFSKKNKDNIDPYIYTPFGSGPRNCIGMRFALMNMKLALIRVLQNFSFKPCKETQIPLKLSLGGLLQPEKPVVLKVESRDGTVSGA

[16] = tested on: mTOR, PKC-ζ/λ, AMPKα in MCF-7 tumors; test: Signaling proteins in MCF-7 xenograft tumors; assay type: in vivo, mice
[17] = Plasma concentration after ip dosing; assay type: in vivo, mice; conditions: female, athymic nude (Foxn1nu/Foxn1nu), mouse, 4 mg/kg/day
[18] = tested on: MCF-7 mammary fat pad xenograft; test: MCF-7 orthotopic mammary fat pad xenograft
[19] = tested on: AMPKα in MDA-MB-231 tumors; test: Signaling proteins in MDA-MB-231 xenograft tumors; design: species or system mice; conditions: in vivo
[20] = metformin 2.5 or 5 mM, over 5 hours

SMILES: CCCCCC1OC1C/C=C\C/C=C\C/C=C\CCCC(=O)O (racemic) [(±)-14,15-EET, (±)-14,15-(5Z,8Z,11Z)-EET, reference compound]
- Rescue of HBB-reduced ΔΨm by pre-treatment ([1]; exogenous (±)-14,15-EET, HBB 20 µM): partly rescued
- Effect on pAMPKα (Thr172) phosphorylation ([2]; 1 µM, 6 and 24 hours): suppression of pAMPKα phosphorylation
- Effect on ΔΨm alone (JC-1) ([3]; 1 µM, relative to control): increased mitochondrial cross membrane potential
- Rescue of HBB-reduced ΔΨm by pre-treatment ([3]; (±)-14,15-EET 1 µM, HBB 20 µM): partly rescued
- Effect on AMPK phosphorylation [4]: no effect

SMILES: [H]/N=C(/N)N/C(=N/[H])NCCc1ccccc1 [phenformin]
- Abrogation of biguanide growth inhibition by (±)-14,15-EET [5]: part of the inhibition

SMILES: NC(=O)c1ncn([C@@H]2O[C@H](CO)[C@@H](O)[C@H]2O)c1N [AICAR]
- Effect on ECAR ([6]; AICAR 100 µM): increased
- Effect on OCR ([6]; AICAR 100 µM): increased

SMILES: CCCCCC1OC1CCCCCCC/C=C\CCCC(=O)O (racemic) [(±)-14,15-EEZE]
- Effect on AMPKα activation ([2]; associated with OCR suppression): early activation
- Effect on ECAR ([6]; 1.0 µM): suppressed
- Effect on OCR ([6]; 1.0 µM): suppressed

SMILES: CN(C)C(=N)N=C(N)N [metformin]
- Abrogation of biguanide growth inhibition by (±)-14,15-EET [5]: abrogated most of the growth inhibition
- Intracellular EET levels [7]: reduced
- Effect on cellular ATP ([8]; metformin, normalized to cell number): no effect
- Inhibition of AA epoxygenase activity of CYP2J2 ([9]; 0.75, […] or 3 mM): not inhibited
- Inhibition of transfer of electrons from CPR (rate of reduction of cytochrome c) [10]: does not inhibit
- Effect on ECAR [6, 20]: transient ECAR spike, followed by suppression of ECAR
- Effect on OCR [6, 20]: marginal suppression of OCR

SMILES: CCCCNC(=N)NC(=N)N [buformin]
- Abrogation of biguanide growth inhibition by (±)-14,15-EET [5]: part of the inhibition

SMILES: CCCCCCNC(=N)NC(=N)NCc1ccccc1 [HBB, N1-hexyl-N5-benzyl-biguanide]
- Abrogation of HBB growth inhibition by EET analog C22 [5]: partially abrogated HBB inhibition
- Abrogation of biguanide growth inhibition by (±)-14,15-EET [5]: part of the inhibition
- Abrogation of HBB growth inhibition by EETs [11]: failed to counteract HBB inhibition
- Rescue from HBB inhibition by N-acetyl-cysteine (NAC) [11]: rescued by the antioxidant N-acetyl-cysteine (NAC)
- Effect on mTOR, S6 kinase and ERK ([12]; by 24 hours, presence or absence of serum): Significant inhibition
- Effect on p70 S6 kinase ([12]; independent of serum starvation): rapid and transient activation of p70 S6 kinase at 30 minutes
- Effect on Stat3 phosphorylation ([12]; presence of serum): inhibited Stat3 phosphorylation
- Reduction of ATP ([8]; HBB): 30%
- Effect on ΔΨm (JC-1) ([1]; 20 µM for 4 hours): rapid reduction of ΔΨm
- Effect on pAMPKα ([2]; 20 µM): activated pAMPKα within 30 minutes
- Inhibition of AA epoxygenase activity of CYP2J2 ([9]; microsomal): did not inhibit
- Abrogation of HBB growth inhibition by (±)-14,15-EET [13]: abrogated most of the HBB inhibition
- Abrogation of HBB growth inhibition by EETs [14]: failed to counteract HBB inhibition
- Effect on ΔΨm (JC-1) ([3]; 20 µM for 4 hours): rapid reduction of ΔΨm
- Effect on ΔΨm (TMRE, non-quenching conditions) ([3]; TMRE 500 nM): inhibit ΔΨm in a dose dependent fashion
- IC50 [15]: 9.5 µM
- Intratumoral PKC-ζ/λ phospho-threonine 410/403 (RPPA) ([16]; HBB 4 mg/kg/day vs. PBS, P=0.000119): reduction of PKC-ζ/λ phospho-threonine 410/403
- Intratumoral mTOR (RPPA) ([16]; HBB 4 mg/kg/day vs. PBS, P=4.06×10^−6): reduction of mTOR
- AMPKα activation in tumors ([16]; in vivo): failed to activate AMPKα
- concentration at 1 h [17]: 530 nM
- Tumor size vs. vehicle ([18]; 4 mg/kg/day, Gompertzian fitting P=0.0354): smaller than the vehicle-treated from day 8 onward
- Hepatic or cardiac toxicities by post-mortem histopathology ([18]; 6 mg/kg ip 4 days per week): no HBB-related hepatic or cardiac toxicities
- Tumor size ([18]; 6 mg/kg ip 4 days per week (24 mg/kg/week), P=0.039): reduced tumor size
- Tumor weights at the end point relative to vehicle ([18]; 6 mg/kg ip 4 days per week, P=0.034): half
- Minimal effective dose (MED) ([18]; ip daily beginning the day after tumor cell implantation): 4 mg/kg
- Potency of OCR inhibition compared to metformin [6]: > 250 fold
- Effect on ECAR ([6]; HBB 20 and 40 µM): transient spike of ECAR, followed by inhibition without recovery
- Effect on OCR ([6]; HBB 20 and 40 µM): rapid, dose-dependent reduction of OCR within 15 minutes
- AMPKα activation in tumors [19]: did activate AMPKα
